Experimental data pooled from the literature.
Compare with care: the assays were run in different laboratories.
Target: Mitogen-activated protein kinase 10 (MAPK10, Homo sapiens, UniProt P53779)

Cc1ccc(C(=O)NCc2ccsc2)cc1C#Cc1cn(C(C)C)c2ncnc(N)c12
activity vs control (enzyme activity, inhibitor; 1 µM): 84%

N#CCCc1ccc2c(c1)-c1[nH]c3ccc([N+](=O)[O-])cc3c1CC(=O)N2
remaining signal (cell-free assay; 0.5 µM): 93.3%

CS(=O)(=O)c1cc(C2(NC(=O)c3cncc4c3cnn4-c3ccc(F)cc3)CC2)ccn1
remaining binding (cell-free assay, competition with immobilised ligand; 1 µM): 100%

CNC(=O)c1cc(Oc2ccc(NC(=O)Nc3ccc(Cl)c(C(F)(F)F)c3)cc2)ccn1
inhibition (enzyme activity, inhibitor; 10 µM): 66%

CC(C)(C)c1nc2c(s1)c1nc(N)ncc1c1ccc(NS(=O)(=O)c3c(F)cccc3F)c(F)c12
remaining activity (enzyme activity, inhibitor, radiometric; 1 µM): 70%

C[C@@]1(Cc2ccc(C#N)cc2)C(=O)N(c2cc(Cl)cc(Cl)c2)c2ncc(C(=O)NC3(c4nc(C5CCC5)no4)CC3)n21
remaining binding (cell-free assay, competition with immobilised ligand; 1 µM): 100%

FC(F)(F)Oc1cccc(-c2cnc3ccc(-c4ccncc4)nn23)c1
activity vs control (enzyme activity, inhibitor, radiometric; 1 µM): 85%

CN(C)CC#Cc1ccc(OCCCc2sc(N3CCc4cccc(C(=O)Nc5nc6ccccc6s5)c4C3)nc2C(=O)O)c(F)c1
remaining binding (cell-free assay, competition with immobilised ligand; 1 µM): 71%

Cc1ccc(C(=O)Nc2ccc(CN3CCN(C)CC3)c(C(F)(F)F)c2)cc1C#Cc1cnc2cccnn12
remaining activity (enzyme activity, inhibitor; 23.5 nM): 85%

Cc1sc(C(=O)NC2COC2)cc1-n1cc(NC(=O)Nc2c(F)cccc2Cl)cn1
remaining activity (enzyme activity, inhibitor; 10 µM): 10.5%

COc1cc2ncnc(Nc3ccc(Oc4ccccc4)c(C)c3C)c2cc1OC
inhibition (enzyme activity, inhibitor; 1 µM): -1%

CNC(=O)Nc1ccc2c(c1)CC[C@@]21OC(=O)N(CC(=O)N(Cc2ccc(F)cc2)[C@@H](C)C(F)(F)F)C1=O
remaining binding (cell-free assay, competition with immobilised ligand; 1 µM): 73%

COc1cc(/C=C/C(=O)CC(=O)/C=C/c2ccc(O)c(OC)c2)ccc1O
activity vs control (enzyme activity, inhibitor; 1 µM): 109%

Oc1cccc(-c2nc(N3CCOCC3)c3oc4ncccc4c3n2)c1
remaining activity (enzyme activity, inhibitor; 10 µM): 101%

CC1=C(C#N)C(c2ccc3c(c2)c(NC(=O)c2ccccc2C)nn3C)C(C#N)=C(C)N1
remaining binding (cell-free assay, competition with immobilised ligand; 1 µM): 100%

CCOc1cc(-c2nncn2C)ccc1Nc1ncc2cc(C)nc(NCC(C)(C)C)c2n1
inhibition (enzyme activity, inhibitor, FRET; 1 µM): 80%

CCCS(=O)(=O)Nc1ccc(F)c(C(=O)c2c[nH]c3ncc(-c4ccc(Cl)cc4)cc23)c1F
inhibition (enzyme activity, inhibitor; 1 µM): < 10%

CCC(=O)N[C@@H]1CC[C@H](C(=O)N(C)c2ccc(-c3nc4ccccc4o3)cc2)C1
remaining binding (cell-free assay, competition with immobilised ligand; 1 µM): 100%

COc1cc(-c2cc(-c3ccc(N4CCNCC4)cc3)cnc2C)cc(OC)c1OC
inhibition (enzyme activity, inhibitor; 0.1 µM): 1%

COc1cc(Nc2cnc(C#N)c(O[C@H](C)CN(C)C)n2)ncc1-c1cnn(C)c1
remaining activity (enzyme activity, inhibitor, radiometric; 10 µM): 97%

O=C1Nc2ccc(Cl)cc2C1=Cc1cc(Cl)c(O)c(Cl)c1
remaining signal (cell-free assay; 0.5 µM): 98.8%

CS(=O)(=O)N1CCCC(NC(=O)[C@H](CCC2CCCCC2)NC(=O)c2ccc(CNc3ncnc4c3nnn4-c3ccccc3)cc2)C1 (stereo partly drawn)
remaining binding (cell-free assay, competition with immobilised ligand; 0.1 µM): 100%

Nc1ncnc2c1ncn2[C@@H]1O[C@H](COP(=O)(O)OP(=O)(O)OP(=O)(O)O)[C@@H](O)[C@H]1O
ΔTm (thermal stability, DSF; 200 µM): 2.73 °C

COc1cc(Cl)c(C(=O)N[C@@H](CN[C@H]2CC[C@@H](N)CC2)Cc2ccc(C#N)cc2)cc1-c1ccc(CN[C@H](C)c2ccc(C)cc2)o1
remaining activity (enzyme activity, inhibitor; 1 µM): 93%
